{
  "source": "paper PMC8600527",
  "about": "(ACS Omega, 2021)",
  "key": {"macrophage phagocytosis": {"test_system": "macrophage phagocytosis", "experiment": "Macrophage phagocytosis by the carbon clearance method", "assay_type": "in vivo, Balb/C mice (Mus musculus)", "settings": "mice, 1 mg/kg", "method_in_brief": "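Mice received saline, test compound (1, 2, 5 mg/kg) or dexamethasone (1 mg/kg) as reference. On day 6, carbon ink suspension was injected via the tail vein. Retro-orbital blood was taken at 0 and 30 min, lysed in 0.1% sodium carbonate, and read at 675 nm. Phagocytic index was derived from OD change between the two times (n = 5).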"}, "[1]": {"test_system": "carrageenan-induced paw edema", "experiment": "Carrageenan-induced paw edema in mice", "assay_type": "in vivo, Balb/c mice", "settings": "1 mg/kg; paw volume 0 h vs 10 h", "method_in_brief": "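Female Balb/c mice were fasted overnight and dosed orally with test compound at 1, 2 or 5 mg/kg (n = 5 per group). 1% carrageenan in PBS was injected subplantar into the left hind paw. Paw volume was read by plethysmometer at 1, 3, 6, 8 and 10 h. % inhibition was calculated from edema volume in control vs treated groups.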"}},
  "data": [
    {"smiles": "C[C@@H]1C[C@H]2[C@@H]3CCC4=CC(=O)C=C[C@]4(C)[C@@]3(F)[C@@H](O)C[C@]2(C)[C@@]1(O)C(=O)CO", "note": "[dexamethasone]", "values": [
      {"measurement": "phagocytic index", "setting": "macrophage phagocytosis", "value": "0.038 ± 0.002"},
      {"measurement": "percentage inhibition of paw edema", "setting": "[1]", "value": 88.5, "unit": "%"}
    ]}
  ]
}
